This note sets out measurements from ChEMBL document CHEMBL1126159, “A novel class of enkephalinase inhibitors containing a C-terminal sulfo group” (J Med Chem, 1992).

In test [1] the target is T1, Neprilysin (Rattus norvegicus, UniProt P07861).
T1 sequence (P07861 whole entry): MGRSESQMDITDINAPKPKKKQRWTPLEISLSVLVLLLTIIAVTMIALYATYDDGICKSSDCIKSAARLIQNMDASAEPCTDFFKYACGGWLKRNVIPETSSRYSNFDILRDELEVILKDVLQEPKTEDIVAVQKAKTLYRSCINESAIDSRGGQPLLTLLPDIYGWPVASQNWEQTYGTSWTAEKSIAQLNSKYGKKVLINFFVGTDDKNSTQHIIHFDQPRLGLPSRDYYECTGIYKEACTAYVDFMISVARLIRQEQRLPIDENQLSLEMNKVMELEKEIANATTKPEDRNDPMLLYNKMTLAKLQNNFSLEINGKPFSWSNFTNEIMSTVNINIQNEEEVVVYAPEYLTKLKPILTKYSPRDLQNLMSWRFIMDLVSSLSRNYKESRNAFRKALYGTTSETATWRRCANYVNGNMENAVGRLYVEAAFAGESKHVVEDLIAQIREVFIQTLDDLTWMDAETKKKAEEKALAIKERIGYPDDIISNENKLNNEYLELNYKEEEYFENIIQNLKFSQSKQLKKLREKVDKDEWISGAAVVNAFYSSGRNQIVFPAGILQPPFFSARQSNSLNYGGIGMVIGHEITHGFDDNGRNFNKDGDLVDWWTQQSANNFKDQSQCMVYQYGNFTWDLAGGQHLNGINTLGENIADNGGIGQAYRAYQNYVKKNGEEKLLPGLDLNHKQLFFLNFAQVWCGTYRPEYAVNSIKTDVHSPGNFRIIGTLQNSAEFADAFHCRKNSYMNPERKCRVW
Put plainly: In vitro inhibitory activity against enkephalinase enzyme from rat. The essentials:
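Rat striatal membranes (male Std:Wistar) were solubilized with 1% Triton X-100 in 50 mM Tris-HCl pH 7.7 and fractionated on DEAE-cellulose; the enkephalin dipeptidylcarboxypeptidase fraction served as enzyme. […] Reaction was stopped with 0.2 N HCl, products separated on Porapak Q, and [3H]Tyr-Gly-Gly measured. IC50 by log-probit from 3–4 concentrations, run 2–3 times.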

For test [2], the system named is Mus musculus. Put plainly: The compound was tested for administrating the compound intracisternally. The format is functional. In a few lines:
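Female ddY mice (18–22 g) received 10 µL aqueous solution intracisternally 1 min before ip phenylbenzoquinone (0.03% in 5% aqueous EtOH, 10 mL/kg). Writhes were counted for 15 min starting 5 min after phenylbenzoquinone. Mice with behavioural change after injection were excluded. More than 50% reduction versus vehicle control counted as effective; ED50 given with 95% confidence limits.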

Test [3] has as its system Mus musculus. Put plainly: The compound was tested for administrating the compound intravenously. The class given is functional. To be noted: iv. The essentials:
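Female ddY mice (18–22 g) were dosed iv 5 min before ip phenylbenzoquinone (0.03% in 5% aqueous EtOH, 10 mL/kg). Writhes were counted for 15 min starting 5 min after phenylbenzoquinone. More than 50% reduction versus vehicle control counted as effective; ED50 given with 95% confidence limits.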

Test [4] addresses T2, Angiotensin-converting enzyme (Oryctolagus cuniculus, UniProt P12822).
T2 sequence (P12822 whole entry): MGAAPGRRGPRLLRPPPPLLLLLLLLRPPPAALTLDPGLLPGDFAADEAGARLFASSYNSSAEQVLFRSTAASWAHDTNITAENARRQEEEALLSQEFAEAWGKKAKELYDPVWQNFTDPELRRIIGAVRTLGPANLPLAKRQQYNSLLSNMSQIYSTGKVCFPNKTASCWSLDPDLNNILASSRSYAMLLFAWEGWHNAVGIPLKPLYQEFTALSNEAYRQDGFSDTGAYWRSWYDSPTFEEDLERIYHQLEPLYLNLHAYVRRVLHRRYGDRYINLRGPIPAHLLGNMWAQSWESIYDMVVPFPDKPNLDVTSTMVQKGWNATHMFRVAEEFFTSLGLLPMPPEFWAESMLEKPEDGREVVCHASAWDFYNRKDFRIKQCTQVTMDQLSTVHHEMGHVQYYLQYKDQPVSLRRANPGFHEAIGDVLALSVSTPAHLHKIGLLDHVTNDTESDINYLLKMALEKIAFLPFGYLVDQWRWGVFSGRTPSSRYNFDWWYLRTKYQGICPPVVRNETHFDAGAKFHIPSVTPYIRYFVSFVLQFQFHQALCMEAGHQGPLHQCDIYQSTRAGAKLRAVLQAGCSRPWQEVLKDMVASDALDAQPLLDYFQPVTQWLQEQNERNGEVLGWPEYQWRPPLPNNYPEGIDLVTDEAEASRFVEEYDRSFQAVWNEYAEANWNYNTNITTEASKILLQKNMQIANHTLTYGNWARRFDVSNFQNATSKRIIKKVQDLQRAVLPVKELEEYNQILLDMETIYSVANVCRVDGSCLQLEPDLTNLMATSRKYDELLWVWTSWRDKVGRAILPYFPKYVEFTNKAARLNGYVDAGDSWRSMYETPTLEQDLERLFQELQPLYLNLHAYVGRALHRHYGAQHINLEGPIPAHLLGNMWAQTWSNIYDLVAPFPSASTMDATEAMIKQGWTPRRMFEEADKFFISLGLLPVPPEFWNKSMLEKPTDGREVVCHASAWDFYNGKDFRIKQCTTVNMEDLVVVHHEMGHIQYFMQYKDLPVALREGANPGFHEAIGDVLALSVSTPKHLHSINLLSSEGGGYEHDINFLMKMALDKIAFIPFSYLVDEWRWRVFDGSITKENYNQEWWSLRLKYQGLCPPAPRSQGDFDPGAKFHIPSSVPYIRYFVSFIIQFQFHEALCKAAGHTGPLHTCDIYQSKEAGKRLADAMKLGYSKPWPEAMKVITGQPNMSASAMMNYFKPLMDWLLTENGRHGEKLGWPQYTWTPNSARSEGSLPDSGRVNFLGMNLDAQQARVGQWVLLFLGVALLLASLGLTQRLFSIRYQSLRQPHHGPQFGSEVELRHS
In words: In vitro inhibitory activity against angiotensin I converting enzyme (ACE) from rabbit lung.

Test [5] has as its target T1, Neprilysin. Put plainly: The compound was tested in vitro for its inhibitory activity against Enkephalinase enzyme. The essentials:
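Rat striatal membranes (male Std:Wistar) were solubilized with 1% Triton X-100 in 50 mM Tris-HCl pH 7.7 and fractionated on DEAE-cellulose; the enkephalin dipeptidylcarboxypeptidase fraction served as enzyme. IC50 by log-probit from 3–4 concentrations, run 2–3 times.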

For test [6], the target named is T2, Angiotensin-converting enzyme. Put plainly: In vitro inhibitory activity against Angiotensin I converting enzyme from rabbit lung. In a few lines:
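Enzyme source was rabbit lung ACE. The inhibition procedure followed an earlier published method.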

Molecule `O=C(Nc1ccccc1S(=O)(=O)O)C(CS)Cc1ccccc1` (stereo unspecified) yielded an IC50 against Neprilysin [1] of 140 nM.

`CC(NC(=O)C(CS)Cc1ccccc1)S(=O)(=O)O` (stereo unspecified) came in with an IC50 against Neprilysin [1] of 31 nM.

For `O=C(O)CNC(=O)C(CS)Cc1ccccc1` (stereo unspecified) [THIORPHAN], the values for the ED50 with Mus musculus [2] and in the test on Mus musculus [3] were 17 µg mouse-1 and 72 mg/kg, respectively.

`O=C(Nc1ccc(S(=O)(=O)O)cc1)C(CS)Cc1noc2ccccc12` (stereo unspecified) had an IC50 against Neprilysin [1] of 12 nM.

With `O=C(Nc1ccc(S(=O)(=O)O)cc1)C(CS)Cc1ccc(F)cc1` (stereo unspecified), the IC50 against Neprilysin [1] amounted to 5 nM.

In the case of `O=C(Nc1ccc(S(=O)(=O)O)c2ccccc12)C(CS)Cc1ccccc1` (stereo unspecified), the IC50 in test [4] turned out to be 37000 nM; on Neprilysin [5], 7.4 nM.

`O=C(NCc1ccc(S(=O)(=O)O)cc1)C(CS)Cc1ccccc1` (stereo unspecified): the IC50 against Neprilysin [1] was 11 nM.

`CN(CCS(=O)(=O)O)C(=O)C(CS)Cc1ccccc1` (stereo unspecified): the IC50 against Neprilysin [1] amounted to 490 nM.

At Neprilysin [1], `CC(C)CC(NC(=O)C(CS)Cc1ccccc1)S(=O)(=O)O` (stereo unspecified) returned an IC50 of 250 nM.

On to `Cc1ccc(CC(CS)C(=O)NCCS(=O)(=O)O)cc1` (stereo unspecified), for which half-maximal inhibition on Neprilysin [1] (IC50) required 3.1 nM.

Take `O=C(Nc1ccc(S(=O)(=O)O)cc1)C(CS)Cc1ccc([N+](=O)[O-])cc1` (stereo unspecified): it took 14 nM to reach half-maximal inhibition on Neprilysin [5] (IC50).

The molecule `COc1ccc(CC(CS)C(=O)NCCS(=O)(=O)O)cc1` (stereo unspecified) showed an IC50 at Neprilysin [1] of 4.4 nM.

`O=C(C(CS)Cc1ccccc1)N(CCS(=O)(=O)O)C1CC1` (stereo unspecified) registered an IC50 against Neprilysin [1] of 4200 nM.

`O=C(NCCS(=O)(=O)[O-])C(CS)Cc1ccccc1.[Na+]` (stereo unspecified): the figures for the IC50 (at Neprilysin [1]; in test [6]) were 1.5 nM and 720000 nM, respectively. The ED50 came out at 20 µg mouse-1 with Mus musculus [2] and 18 mg/kg in the test with Mus musculus [3].

On to `O=C(Nc1cccc(S(=O)(=O)O)c1)C(CS)Cc1ccccc1` (stereo unspecified), for which the IC50 against Neprilysin [1] was found to be 0.27 nM; in test [6], 290000 nM.

On to `O=C(Nc1ccc(S(=O)(=O)O)cc1)C(CS)Cc1ccccc1` (stereo unspecified), for which the results for the IC50 (at Neprilysin [1]; in test [6]) were 1.7 nM and 210000 nM, respectively.

At Neprilysin [1], `CC(C)CC(CS)C(=O)Nc1cccc(S(=O)(=O)O)c1` (stereo unspecified) came in with an IC50 of 2.4 nM.

With `Cc1ccc(CC(CS)C(=O)Nc2cccc(S(=O)(=O)O)c2)cc1` (stereo unspecified), the IC50 against Neprilysin [1] amounted to 2.5 nM.

In turn, `O=C(NCCS(=O)(=O)O)C(CS)Cc1cccc2ccccc12` (stereo unspecified) came in with an IC50 at Neprilysin [1] of 8.4 nM.

Turning to `CN(C)c1ccc(CC(CS)C(=O)Nc2ccc(S(=O)(=O)O)cc2)cc1` (stereo unspecified), on Neprilysin [1], the IC50 is 14 nM.

Molecule `O=C(Nc1ccc(S(=O)(=O)O)cc1)C(CS)CCCc1ccccc1` (stereo unspecified) came in with an IC50 against Neprilysin [1] of 110 nM.

For `O=C(Nc1ccc(S(=O)(=O)O)cc1)C(CS)Cc1ccc(-c2ccccc2)cc1` (stereo unspecified), the 50% inhibitory concentration (IC50) against Neprilysin [1] was 52 nM.

On Neprilysin [5], `O=C(NCCS(=O)(=O)O)C(CS)Cc1ccc([N+](=O)[O-])cc1` (stereo unspecified) yielded an IC50 of 17 nM.

Molecule `CN(C)c1ccc(CC(CS)C(=O)NCCS(=O)(=O)O)cc1` (stereo unspecified) showed an IC50 against Neprilysin [1] of 37 nM.

Molecule `Cc1ccc(CC(CS)C(=O)Nc2ccc(S(=O)(=O)O)cc2)cc1` (stereo unspecified) returned an IC50 against Neprilysin [1] of 1.1 nM.

For the molecule `O=C(NCS(=O)(=O)O)C(CS)Cc1ccccc1` (stereo unspecified), the IC50 came to 2.2 nM on Neprilysin [1] and 12000 nM in test [6].

At Neprilysin [5], `CC(C)CC(CS)C(=O)NCCS(=O)(=O)O` (stereo unspecified) returned an IC50 of 5.2 nM.

Molecule `CC(C)CC(CS)C(=O)Nc1ccc(S(=O)(=O)O)cc1` (stereo unspecified) yielded an IC50 against Neprilysin [1] of 0.9 nM.

As for `COc1ccc(CC(CS)C(=O)Nc2ccc(S(=O)(=O)O)cc2)cc1` (stereo unspecified), the IC50 against Neprilysin [1] stood at 3.2 nM.

On Neprilysin [1], `O=C(Nc1ccc(S(=O)(=O)O)cc1)C(CS)Cc1cccnc1` (stereo unspecified) came in with an IC50 of 33 nM.

At Neprilysin [1], `O=C(NCCS(=O)(=O)O)C(CS)Cc1ccc(F)cc1` (stereo unspecified) had an IC50 of 3.5 nM.

In the case of `O=C(NCCCS(=O)(=O)O)C(CS)Cc1ccccc1` (stereo unspecified), at Neprilysin [1], the IC50 was determined as 5.4 nM.

At Neprilysin [1], `O=C(NCCS(=O)(=O)O)C(CS)CCCc1ccccc1` (stereo unspecified) had an IC50 of 11 nM.

`O=C(NCCS(=O)(=O)[O-])[C@@H](CS)Cc1ccccc1.[Na+]`: the values for the IC50 (against Neprilysin [1]; in test [6]) were 0.82 nM and 430000 nM, respectively. Besides, the ED50 stood at 11.8 µg mouse-1 with Mus musculus [2] and 8.5 mg/kg with Mus musculus [3].

The molecule `O=C(Nc1ccc(S(=O)(=O)O)cc1)C(CS)Cc1ccc(C(F)(F)F)cc1` (stereo unspecified) had an IC50 at Neprilysin [1] of 150 nM.

In the case of `O=C(NCCS(=O)(=O)[O-])[C@H](CS)Cc1ccccc1.[Na+]`, the figures for the IC50 (on Neprilysin [1]; in test [6]) were 4.4 nM and 740000 nM, respectively. The ED50 was found to be 17.7 µg mouse-1 in the test on Mus musculus [2] and 43.3 mg/kg in the test with Mus musculus [3].

For the molecule `O=C(Nc1ccc(S(=O)(=O)O)cc1)C(CS)Cc1cccc2ccccc12` (stereo unspecified), the IC50 against Neprilysin [1] turned out to be 34 nM.
